Source: ChEMBL document CHEMBL3400032 (Bioorg Med Chem, 2015)

Tests used:
[1] = Drug metabolism in human liver S9 fraction assessed as compound remaining at 1 uM after 30 mins by HPLC/MS/MS analysis relative to control; type: ADME, subcellular; settings: read-out: Stability
In short: (§1)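 Test compound at 1 µM final, incubated 30 min at 37 °C in serum, or in S9 mix (50 mM potassium phosphate pH 7.4, 3 mM NADPH, 1 mg protein/mL pooled male SD rat or human liver S9). Preincubated 5 min at 37 °C, compound added in acetonitrile–water (1:1), stopped with ice-cold acetonitrile, centrifuged, filtered, parent and carboxylate hydrolysate quantified by HPLC-MS/MS.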

[2] = Solubility of the compound at pH 5.5; type: physicochemical; settings: buffer
Rattus norvegicus [3] = test: AUC in rat assessed as 2-(3-aminopiperidin-1-yl)-3-(2-chlorobenzyl)-5-methyl-4-oxo-4,5-dihydro-3H-imidazo[4,5-c]quinoline-7-carboxylic acid level at 20 mg/kg, po; type: ADME, organism-based, Plasma; set-up: dose 20 mg/kg, route oral; settings: in vivo
[4] = Permeability of the compound at pH 7.4 by PAMPA; type: ADME; settings: read-out: permeability
[5] = Drug metabolism in human serum assessed as compound remaining at 1 uM after 30 mins by HPLC/MS/MS analysis relative to control; type: ADME, cell-free; settings: read-out: Stability; in short: as §1
[6] = Drug metabolism in human liver S9 fraction assessed as metabolite 3 formation at 1 uM after 30 mins by HPLC/MS/MS analysis relative to control; type: ADME, subcellular; settings: s9, 0.5 h; in short: as §1
Rattus norvegicus [7] = test: Oral bioavailability in rat assessed as 2-(3-aminopiperidin-1-yl)-3-(2-chlorobenzyl)-5-methyl-4-oxo-4,5-dihydro-3H-imidazo[4,5-c]quinoline-7-carboxylic acid level at 20 mg/kg; type: ADME, organism-based; settings: in vivo
Serum [8] = test: Drug metabolism in human serum assessed as 2-(3-aminopiperidin-1-yl)-3-(2-chlorobenzyl)-5-methyl-4-oxo-4,5-dihydro-3H-imidazo[4,5-c]quinoline-7-carboxylic acid formation at 1 uM after 30 mins by HPLC/MS/MS analysis relative to control; type: ADME, cell-free; settings: 0.5 h; in short: as §1
[9] = Solubility of the compound at pH 2.5; type: physicochemical; settings: buffer
[10] = Drug metabolism in Sprague-Dawley rat liver S9 fraction assessed as 2-(3-aminopiperidin-1-yl)-3-(2-chlorobenzyl)-5-methyl-4-oxo-4,5-dihydro-3H-imidazo[4,5-c]quinoline-7-carboxylic acid formation at 1 uM after 30 mins by HPLC/MS/MS analysis relative to control; type: ADME, subcellular; settings: s9, 0.5 h; in short: as §1
[11] = Drug metabolism in Sprague-Dawley rat liver S9 fraction assessed as compound remaining at 1 uM after 30 mins by HPLC/MS/MS analysis relative to control; type: ADME, subcellular; settings: read-out: Stability; in short: as §1
Serum [12] = test: Drug metabolism in rat serum assessed as 2-(3-aminopiperidin-1-yl)-3-(2-chlorobenzyl)-5-methyl-4-oxo-4,5-dihydro-3H-imidazo[4,5-c]quinoline-7-carboxylic acid formation at 1 uM after 30 mins by HPLC/MS/MS analysis relative to control; type: ADME, cell-free; settings: 0.5 h; in short: as §1
Rattus norvegicus [13] = test: Cmax in rat assessed as 2-(3-aminopiperidin-1-yl)-3-(2-chlorobenzyl)-5-methyl-4-oxo-4,5-dihydro-3H-imidazo[4,5-c]quinoline-7-carboxylic acid level at 20 mg/kg, po; type: ADME, organism-based; set-up: dose 20 mg/kg, route oral; settings: in vivo
Rattus norvegicus [14] = test: Tmax in rat assessed as 2-(3-aminopiperidin-1-yl)-3-(2-chlorobenzyl)-5-methyl-4-oxo-4,5-dihydro-3H-imidazo[4,5-c]quinoline-7-carboxylic acid level at 20 mg/kg, po; type: ADME, organism-based; set-up: dose 20 mg/kg, route oral; settings: in vivo
[15] = Solubility of the compound at pH 7.4; type: physicochemical; settings: buffer
[16] = Permeability of the compound at pH 5 by PAMPA; type: ADME; settings: read-out: permeability
[17] = Drug metabolism in rat serum assessed as compound remaining at 1 uM after 30 mins by HPLC/MS/MS analysis relative to control; type: ADME, cell-free; settings: read-out: Stability; in short: as §1
Serum [18] = test: Drug metabolism in human serum assessed as 2-(3-aminopiperidin-1-yl)-3-(2-chlorobenzyl)-5-methyl-4-oxo-4,5-dihydro-3H-imidazo[4,5-c]quinoline-8-carboxylic acid formation at 1 uM after 30 mins by HPLC/MS/MS analysis relative to control; type: ADME, cell-free; settings: 0.5 h; in short: as §1
[19] = Drug metabolism in human liver S9 fraction assessed as 2-(3-aminopiperidin-1-yl)-3-(2-chlorobenzyl)-5-methyl-4-oxo-4,5-dihydro-3H-imidazo[4,5-c]quinoline-8-carboxylic acid formation at 1 uM after 30 mins by HPLC/MS/MS analysis relative to control; type: ADME, subcellular; settings: s9, 0.5 h; in short: as §1
Serum [20] = test: Drug metabolism in rat serum assessed as 2-(3-aminopiperidin-1-yl)-3-(2-chlorobenzyl)-5-methyl-4-oxo-4,5-dihydro-3H-imidazo[4,5-c]quinoline-8-carboxylic acid formation at 1 uM after 30 mins by HPLC/MS/MS analysis relative to control; type: ADME, cell-free; settings: 0.5 h; in short: as §1
[21] = Drug metabolism in Sprague-Dawley rat liver S9 fraction assessed as 2-(3-aminopiperidin-1-yl)-3-(2-chlorobenzyl)-5-methyl-4-oxo-4,5-dihydro-3H-imidazo[4,5-c]quinoline-8-carboxylic acid formation at 1 uM after 30 mins by HPLC/MS/MS analysis relative to control; type: ADME, subcellular; settings: s9, 0.5 h; in short: as §1
[22] = AUC in rat at 1.5 mg/kg, iv; type: ADME, organism-based; set-up: dose 1.5 mg/kg, route intravenous; settings: plasma
[23] = Clearance in rat at 1.5 mg/kg, iv; type: ADME, organism-based; set-up: dose 1.5 mg/kg, route intravenous; settings: in vivo
Liver microsome [24] = test: Clearance in Sprague-Dawley rat liver microsomes assessed per mg protein
[25] = Volume of distribution at steady state in rat at 1.5 mg/kg, iv; type: ADME, organism-based; set-up: dose 1.5 mg/kg, route intravenous; settings: in vivo, read-out: Vdss
Liver microsome [26] = test: Clearance in human liver microsomes assessed per mg protein
[27] = Half life in rat at 1.5 mg/kg, iv; type: ADME, organism-based; set-up: dose 1.5 mg/kg, route intravenous; settings: in vivo
[28] = Half life in rat at 1 mg/kg, iv; type: ADME, organism-based; set-up: dose 1 mg/kg, route intravenous; settings: in vivo
[29] = AUC in rat at 1 mg/kg, iv; type: ADME, organism-based; set-up: dose 1 mg/kg, route intravenous; settings: plasma
[30] = Clearance in rat at 1 mg/kg, iv; type: ADME, organism-based; set-up: dose 1 mg/kg, route intravenous; settings: in vivo
[31] = Volume of distribution at steady state in rat at 1 mg/kg, iv; type: ADME, organism-based; set-up: dose 1 mg/kg, route intravenous; settings: in vivo, read-out: Vdss
Rattus norvegicus [32] = test: Oral bioavailability in rat assessed as 2-(3-aminopiperidin-1-yl)-3-(2-chlorobenzyl)-5-methyl-4-oxo-4,5-dihydro-3H-imidazo[4,5-c]quinoline-7-carboxylic acid level at 10 mg/kg; type: ADME, organism-based; settings: in vivo
[33] = Plasma concentration in rat at 10 mg/kg, po after 6 hrs; type: ADME, organism-based; set-up: dose 10 mg/kg, route oral
In short: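 Rats dosed orally with prodrug; plasma levels of prodrug and carboxylate active metabolite measured over time, limit of quantification 1.0 ng/mL.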

SMILES	remaining at 0.5 h, 1 µM [1] [%]	Papp [4] [×10⁻⁶ cm/s]	remaining at 0.5 h, 1 µM [5] [%]	remaining at 0.5 h, 1 µM [11] [%]	Papp [16] [×10⁻⁶ cm/s]	remaining at 0.5 h, 1 µM [17] [%]	Drug metabolism (Serum [18])	Drug metabolism (Serum [20])	Drug metabolism [21]	other results
Cc1oc(=O)oc1COC(=O)c1ccc2c3nc(N4CCC[C@@H](N)C4)n(Cc4ccccc4Cl)c3c(=O)n(C)c2c1.Cl	17	14.2	< 0.5	1	12.5	< 0.5	–	–	–	solubility [2]: 2 µg/mL; AUC (Rattus norvegicus [3]): 61.9 ng·h/mL; Drug metabolism [6]: metabolite_detected; F (Rattus norvegicus [7]): 4%; Drug metabolism (Serum [8]): metabolite_detected; solubility [9]: 54 µg/mL; Drug metabolism [10]: metabolite_detected; Drug metabolism (Serum [12]): metabolite_detected; Cmax (Rattus norvegicus [13]): 81.7 ng/mL; Tmax (Rattus norvegicus [14]): 0.25 h; solubility [15]: 2 µg/mL
Cn1c(=O)c2c(nc(N3CCC[C@@H](N)C3)n2Cc2ccccc2Cl)c2cc(C(=O)O)ccc21	–	< 0.1	–	–	< 0.1	–	–	–	–	AUC [22]: 188 ng·h/mL; clearance [23]: 132 mL/min/kg; CLH (Liver microsome [24]): < 10 µL/min/mg; Vd [25]: 2.9 L/kg; CLH (Liver microsome [26]): < 10 µL/min/mg; half-life [27]: 1 h
Cn1c(=O)c2c(nc(N3CCC[C@@H](N)C3)n2Cc2cc(F)ccc2Cl)c2ccc(C(=O)O)cc21	–	–	–	–	–	–	–	–	–	half-life [28]: 8.3 h; AUC [29]: 99.9 ng·h/mL; clearance [30]: 167 mL/min/kg; Vd [31]: 31.5 L/kg

Continued, in another order:

remaining at 0.5 h, 1 µM [1] [%]	Papp [4] [×10⁻⁶ cm/s]	remaining at 0.5 h, 1 µM [5] [%]	remaining at 0.5 h, 1 µM [11] [%]	Papp [16] [×10⁻⁶ cm/s]	remaining at 0.5 h, 1 µM [17] [%]	Drug metabolism (Serum [18])	Drug metabolism (Serum [20])	Drug metabolism [21]	SMILES	other results
> 99	0.6	< 0.5	> 99	< 0.1	97	metabolite_detected	metabolite_detected	metabolite_detected	CN(C)CCOC(=O)c1ccc2c(c1)c1nc(N3CCC[C@@H](N)C3)n(Cc3ccccc3Cl)c1c(=O)n2C.Cl	Drug metabolism [19]: metabolite_detected
22	18	< 0.5	30	10.1	92	metabolite_detected	metabolite_detected	metabolite_detected	C[C@@H]1CN(CCOC(=O)c2ccc3c(c2)c2nc(N4CCC[C@@H](N)C4)n(Cc4ccccc4Cl)c2c(=O)n3C)C[C@H](C)O1.Cl	–
> 99	41.4	92	70	36.2	8.4	–	–	–	COC(=O)c1ccc2c3nc(N4CCC[C@@H](N)C4)n(Cc4ccccc4Cl)c3c(=O)n(C)c2c1.Cl	F (Rattus norvegicus [32]): 90%; Drug metabolism [6]: metabolite_detected; Drug metabolism (Serum [8]): metabolite_detected; Drug metabolism [10]: metabolite_detected; Drug metabolism (Serum [12]): metabolite_detected; concentration at 6 h [33]: < 1 ng/mL
48	3.4	7	78	< 0.1	76	metabolite_detected	metabolite_detected	metabolite_detected	Cl.Cn1c(=O)c2c(nc(N3CCC[C@@H](N)C3)n2Cc2ccccc2Cl)c2cc(C(=O)OCCCN3CCOCC3)ccc21	Drug metabolism [19]: metabolite_detected
